# Experimental data from different studies.
# Each line is one published result; the experiments were not run side by side.
# Target: Sigma intracellular receptor 2 (Tmem97, Rattus norvegicus, UniProt Q5U3Y7)
# Read-out: ligand displacement
# Technique: radioligand
# Sequence (Q5U3Y7 1-176, as in one of the studies): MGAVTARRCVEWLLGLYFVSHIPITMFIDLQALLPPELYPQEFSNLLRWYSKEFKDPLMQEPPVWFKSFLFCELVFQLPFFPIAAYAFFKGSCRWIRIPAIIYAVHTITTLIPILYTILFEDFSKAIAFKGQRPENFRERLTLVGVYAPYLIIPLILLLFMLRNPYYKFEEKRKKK
SMILES,setting,Ki [nM]
COc1ccc(CCC(C)N2CCc3cc(OC)c(OC)cc3C2)cc1 (stereo not shown),,0.59
COc1ccc2ccn(CCCCN3Cc4cc(OC)c(OC)cc4C3)c2c1,cell membranes,9.46
COc1cc2c(cc1OC)CN(C(C)CCc1ccc(O)cc1)CC2 (stereo not shown),,4.92
O=C(NCCN1CCCCC1)c1ccc(OCCCF)c(Br)c1,cell membranes,28.3
CN(C)C(=S)N/N=C1/C(=O)Nc2ccccc21,cell membranes,> 10000
COc1ccc2c(ccn2CCCCN2CCc3cc(OC)c(OC)cc3C2)c1,cell membranes,4.4
O=C(NCCN1CCCCC1)c1ccc(O)c(Br)c1,cell membranes,> 10000
COc1cc2c(cc1OC)CN(CCCCn1ccc3c(OC)cccc31)CC2,cell membranes,7.73
O=C(NCCN1CCCCC1)c1cc(Br)ccc1OCCCF,cell membranes,92.9
COc1cc2c(cc1OC)C(=O)N(CCCCN1C(=O)/C(=N\NC(=S)N(C)C)c3ccccc31)CC2,cell membranes,> 10000
